Published values of several laboratories.
Target: Wee1-like protein kinase 2 (WEE2, Homo sapiens, UniProt P0C1S8)

CC1CCCN1c1nccc(-c2cnn3ncccc23)n1 (stereo not drawn)
remaining binding (binding; 1 µM): 100%

O=C(NCC1CCOCC1)c1n[nH]cc1NC(=O)c1c(F)cccc1F
remaining binding (binding; competition with immobilised ligand; 1 µM): 100%

O=C1CCc2cc(Nc3cc(OC4CCOCC4)c([N+](=O)[O-])cc3Cl)ccc2N1
remaining binding (cell-free assay; competition with immobilised ligand; 1 µM): 96%

O=C(NCCCN1CCOCC1)c1ccc(Nc2nccc(-c3cc4ccccc4s3)n2)cc1
remaining binding (binding; competition with immobilised ligand; 1 µM): 86%

CN(c1nccc(-c2cnn3ncccc23)n1)C1CC1
remaining binding (binding; 1 µM): 100%

O=C(Nc1cnc(Oc2ccc(F)cc2)nc1)N1CCc2ncccc2[C@@H]1c1ccc(F)cc1
remaining binding (cell-free assay; competition with immobilised ligand; 1 µM): 95%

O=C(NCCCN1CCOCC1)c1ccc(Nc2ncc(Cl)c(-c3ccc(Cl)s3)n2)cc1
remaining binding (binding; competition with immobilised ligand; 1 µM): 19%

COc1ccnn2ncc(-c3ccnc(N(C)C)n3)c12
remaining binding (binding; 1 µM): 96%

CCN1CCN(Cc2ccc(C(=O)Nc3ccc(C)c(Oc4ccc5c(c4)CC(=O)N5)c3)cc2C(F)(F)F)CC1
remaining binding (binding; competition with immobilised ligand; 1 µM): 100%

Cc1cnn2ncc(-c3ccnc(N(C)C)n3)c2c1
remaining binding (binding; 1 µM): 100%

CCc1ccccc1C(=O)Nc1n[nH]c2c(C)c(F)c(C3C(C#N)=C(C)N(C)C(C)=C3C#N)cc12
remaining binding (cell-free assay; competition with immobilised ligand; 1 µM): 82%

c1cncc(-c2cccc(Nc3nccc(NC4CCCCC4)n3)c2)c1
remaining binding (binding; competition with immobilised ligand; 10 µM): 100%

C=CC(=O)N1CCC(C(=O)NCC(=O)N2CCN(c3nc(-c4cnc(N)nc4C(F)F)nc(N4CCOCC4)n3)CC2)CC1
remaining binding (binding; competition with immobilised ligand; 1 µM): 100%

O=C(NCc1ncc(C(F)(F)F)cc1Cl)c1ccc2c(c1)C1(CCS(=O)(=O)CC1)[C@H](C1CC1)N2S(=O)(=O)c1ccc(F)cc1
remaining binding (cell-free assay; competition with immobilised ligand; 1 µM): 100%

COc1cnc(Nc2cccc(S(N)(=O)=O)c2)nc1N1CCN(c2ccccc2)C(=O)C1
remaining binding (binding; competition with immobilised ligand; 1 µM): 100%

O=C(c1ccc(Nc2ncc(Cl)c(-c3ccc(Cl)s3)n2)cc1)N1CCC(N2CCCC2)CC1
remaining binding (binding; competition with immobilised ligand; 1 µM): 8.4%

C[C@@H]1CCN(c2nccc(-c3cnn4ncccc34)n2)C1
remaining binding (binding; 1 µM): 87%

CNC(=O)c1ccc(Nc2ncc(C(F)(F)F)c(NCc3nccnc3N(C)S(C)(=O)=O)n2)cc1
remaining binding (cell-free assay; competition with immobilised ligand; 0.1 µM): 97%

N[C@@H]1CCN(c2nccc(-c3cnn4ncccc34)n2)C1
remaining binding (binding; 1 µM): 100%

FC(F)(F)Oc1cccc(-c2cnc3ccc(-c4ccncc4)nn23)c1
remaining binding (binding; competition with immobilised ligand; 5 µM): 86%

Cn1cc(Cl)c2c(Oc3c(F)cc(Nc4cc(Cl)nc(N)n4)cc3F)ccnc21
remaining binding (cell-free assay; competition with immobilised ligand; 0.1 µM): 93%
